# PRMT1 FP inh = PRMT1 methyltransferase inhibitors, primary screen, biochemical, fluorescence polarization; AID 652257, 2013; inhibition, % at 2.79 µM; hit rate 1.3% among 370,000; Protein arginine N-methyltransferase 1 (Homo sapiens), Q99873; recombinant PRMT1, activity-based probe fluorescence polarization;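 active = inhibition above about 21% made by adding two undisclosed values, limit read from the data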
# SIAE primary = human SIAE inhibitors, primary screen, biochemical, fluorescence polarization, FP-Rh probe, 1536-well HTS | Sialate O-acetylesterase (Homo sapiens), Q9HAT2 | SIAE FP-Rh probe binding | inhibition, % at 9.66 µM | hit rate 0.69% among 370,000;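 active = inhibition above a cutoff: mean of compounds within the control limits plus 3 SD of those, cut at about 17% in these data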;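 note: 0% = plate median of compound wells and 100% = probe without SIAE protein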
# Target sequence (Q9HAT2 whole entry, looked up): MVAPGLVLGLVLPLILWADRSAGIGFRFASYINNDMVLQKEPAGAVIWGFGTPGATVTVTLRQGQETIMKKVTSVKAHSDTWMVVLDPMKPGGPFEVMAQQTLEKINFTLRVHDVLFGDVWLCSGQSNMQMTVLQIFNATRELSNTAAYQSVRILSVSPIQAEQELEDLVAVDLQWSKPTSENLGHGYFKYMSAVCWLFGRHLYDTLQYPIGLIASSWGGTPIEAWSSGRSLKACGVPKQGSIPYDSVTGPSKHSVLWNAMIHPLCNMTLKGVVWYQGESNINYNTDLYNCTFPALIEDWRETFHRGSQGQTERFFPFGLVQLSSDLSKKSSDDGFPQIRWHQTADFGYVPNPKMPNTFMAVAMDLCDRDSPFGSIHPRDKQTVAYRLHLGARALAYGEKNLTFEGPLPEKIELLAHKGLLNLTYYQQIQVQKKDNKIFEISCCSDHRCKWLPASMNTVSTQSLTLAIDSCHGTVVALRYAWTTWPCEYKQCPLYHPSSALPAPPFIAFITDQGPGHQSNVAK
# ABHD4 inh = ABHD4 inhibitors, primary screen, biochemical, fluorescence polarization, mouse | AID 720543, 2013 | inhibition, % at 8.92 µM | hit rate 0.54% among 370,000 | (Lyso)-N-acylphosphatidylethanolamine lipase (Mus musculus), Q8VD66 | purified mABHD4, FP-Rh probe fluorescence polarization;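 active = inhibition exceeding the mean over every tested compound plus 3 SD, cut at about 30% in these data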;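 note: 0% = plate median of compound wells and 100% = S159A mutant with DMSO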
#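 Material: mouse ABHD4 enzyme, wild type; Benchmarks: S159A mutant high control, sample median low control; Buffer or medium: HEPES pH 7.0, NaCl, Pluronic buffer; Signal: fluorescence polarization; Read-out: percent inhibition of probe binding, normalized to plate controls; Timing: pre-incubation 45 min, probe exposure 60 min, at 25 °C; Dosing: 8.92 µM, single dose.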
# TCR CD3 inh = inhibitors of human TCR-CD3 interaction, primary screen, biochemical, fluorescence, TAMRA-labeled TCR probe | T-cell receptor (TCR) | AID 651800, 2012 | inhibition, % at 9.4 µM | hit rate 0.37% among 360,000; in the data active = inhibition above about 19%;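 note: recombinant mutant TCR 2C K166C tagged with TAMRA read by polarization; 0% = receptor in buffer alone and 100% = receptor with positive control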
# rCAG binder = binders of r(CAG) RNA repeats, primary screen, biochemical, fluorescence | r(CAG) RNA repeat, TO-PRO-1 dye displacement fluorescence | inhibition, % at 3 µM | hit rate 1.3% among 370,000;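 active = inhibition above the plate cutoff, the mean of all test compounds on that plate plus 3 SD, cut at about 35% in these data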;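 note: 0% = DMSO alone and 100% = 100 µM mitoxantrone as full dye displacement; higher means more dye released from RNA so lower well fluorescence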
# SIAE inh conf = human SIAE inhibitors, retest, confirmation, biochemical, fluorescence polarization, FP-Rh probe, triplicate. hit rate 13% among 2,300. SIAE FP-Rh activity-based probe. inhibition, % at 9.66 µM. shares compounds with SIAE primary;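 active = mean inhibition of the replicates above the hit cutoff set in the primary screen, cut at about 17% in these data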;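 note: 0% = SIAE with DMSO and probe and 100% = probe without SIAE; inhibitors lower polarization as more probe stays unbound to SIAE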
# Numbers without * were called inactive; . = no result shown. The list is not random: actives were taken first. Their share in the collection is about 3.3%.
SMILES,PRMT1 FP inh,SIAE primary,ABHD4 inh,TCR CD3 inh,rCAG binder,SIAE inh conf
COC(=O)c1[nH]c2ccc(Cl)cc2c1NC(=O)CN1CCC(C(N)=O)CC1,-2,22*,5,-2,2,-5
CCOC(=O)c1ccccc1NC(=O)COC(=O)CCC(=O)c1ccc(C)cc1,-1,20*,4,-5,-5,-4
O=C(Nc1nc2ccccc2s1)c1ccccc1,-5,-4,-14,2,1,.
Cn1c(SCC(=O)NC(=O)c2cccc([N+](=O)[O-])c2)nnc1-c1ccc(F)cc1,2,23*,-3,8,4,5
O=S(=O)(NCC(Nc1ccc(Cl)cc1)c1ccccc1)c1ccc(Cl)cc1 (stereo unspecified),5,19*,-32,-3,14,12
O=C1c2ccccc2S(=O)(=O)c2cc(N3CCN(C(=O)c4ccccc4)CC3)ccc21,0,-2,-1,-1,-3,.
CCOc1ccc(N=CNc2ccc(OCC)cc2)cc1,2,-4,-3,3,-3,.
C#CCONC(=O)c1cc(OCC(F)(F)F)ccc1OCC(F)(F)F,-2,18*,5,0,-4,0
COCCNC(=O)/C(=C/c1ccccc1Cl)c1ccccc1,0,-3,-5,-7,-2,.
Cc1ccc(/C=C2/C(=O)N(c3ccccc3)C(=S)N2C)o1,18,3,-2,3,2,.
O=S1(=O)c2ccc(Br)cc2OC[C@@H](Cc2ccccc2)N1Cc1cn(CC2CCCCC2)nn1,-5,9,-6,.,3,.
O=C(c1ccncc1)N1CCN(S(=O)(=O)c2ccccc2Br)CC1,3,18*,2,0,4,1
CCCC(=O)Nc1nc2ccc(OC)cc2s1,-3,-3,-2,6,0,.
CCCCOCCCNC(=O)C[C@H]1C[C@@]2(C(=O)OC)C(=C[C@H](C(C)C)O[C@@H]2C2CC2)N(CCc2ccc(OC)c(OC)c2)C1=O,0,5,-5,.,-1,.
COc1cccc(OCc2cc(C(=O)NC(C)c3cnn(C)c3C)no2)c1 (stereo unspecified),4,0,1,-3,-6,.
NC(=O)CC(NC(=O)Cc1ccc(Cl)cc1)c1ccc(NC2CCCCC2)c([N+](=O)[O-])c1 (stereo unspecified),-2,20*,-2,-4,7,-8
C=CCN1C(=O)[C@@H](CC(=O)N2CCOCC2)[C@]2(C(=O)OC)CCCCC=C12,-2,-3,-2,.,1,.
CC(C)CC1NC(=O)c2ccc(Cl)cc2-n2c1nc1ccc(Cl)cc1c2=O (stereo unspecified),1,-1,12,-7,3,.
Cn1nc([N+](=O)[O-])c(C(C#N)c2nc3ccccc3n2C)c(Cl)c1=O (stereo unspecified),19,27*,23,9,26,9
O=C(CC1Sc2ccccc2NC1=O)NNc1ccc(Cl)cc1Cl (stereo unspecified),8,-12,-10,-12,4,.
CCN=C1SC(CC(=O)Nc2ccc(N3CCOCC3)cc2)C(=O)N1CC (stereo unspecified),-5,19*,1,-7,1,0
Fc1cc(F)c2nc(Nc3nc4cc5c(cc4s3)OCO5)sc2c1,0,25*,2,7,20,85*
COc1cc2[nH]c(=S)nc(NCCCOC(C)C)c2cc1OC,-2,24*,3,-1,-3,-4
O=C(O)c1cnn(-c2nc(-c3cccc(F)c3)cs2)c1C(F)(F)F,-1,-1,4,7,5,.
CC(=O)OC(C(=O)NC1CCCCC1)c1ccccc1F (stereo unspecified),-8,18*,0,6,-5,-4
SMILES,PRMT1 FP inh,SIAE primary,ABHD4 inh,TCR CD3 inh,rCAG binder,SIAE inh conf
COc1ccccc1C(=O)NC1CCCCN(Cc2ccc(OC(F)(F)F)cc2)C1=O (stereo unspecified),0,0,-1,.,1,.
O=C(O)C1(c2ccccc2)CCN(S(=O)(=O)c2ccc(F)c(F)c2)CC1,-1,20*,6,-5,0,4
CC(C)N1C(=O)CC(Nc2cccc3cccc(N)c23)C1=O (stereo unspecified),15,32*,36*,9,29,6
CCOc1ccccc1NC(=O)N1CCc2ccccc2C1,0,18*,-1,0,-5,-1
O=C(COC(=O)COc1ccc(Cl)cc1)Nc1ccc2c(c1)OCCO2,0,18*,3,5,2,1
COC(=O)c1ccccc1S(=O)(=O)NC(=O)[C@H]1O[C@@H](n2ccc(=O)[nH]c2=O)[C@H](O)[C@@H]1O,-1,74*,-5,9,1,73*
CC(=O)c1cc(-c2ccccc2)n(CC(=O)NCc2ccccc2)c1C,-11,8,1,.,3,.
COc1ccc(C(=O)NN=C2CCCC2)cc1,2,20*,0,0,0,-5
O=C(NNS(=O)(=O)c1ccc(F)cc1)c1ccccc1,-2,-7,6,-2,3,.
CC(OC(=O)/C=C/c1cccc(Cl)c1)C(=O)NC1CCCCC1C (stereo unspecified),-2,17*,3,6,-1,-1
CNC(=S)N1CCc2ccccc2C1,1,30*,5,-2,1,5
Cc1nc(N2CCN(C(=O)COc3ccccc3C)CC2)c2c3c(sc2n1)CCCC3,0,1,-2,.,.,.
Cc1cc(NC(=O)c2ccc(NS(=O)(=O)c3ccc(F)cc3)cc2)no1,1,-1,5,.,5,.
CN1C(=O)/C(=C\c2ccccc2OCc2ccccc2)SC1=S,2,-1,0,4,3,.
COc1ccc(CC(=O)Nc2ccc(S(=O)(=O)Nc3cc(OC)nc(OC)n3)cc2)cc1,4,-10,5,-2,20,.
Cc1c(CCC(=O)N[C@@H](C)C(=O)O)c(=O)oc2cc3oc4c(c3cc12)CCCC4,2,-8,-2,4,28,.
CCc1ccc(C2CC(=O)N3CN(c4ccccc4)CSC3=C2C#N)cc1 (stereo unspecified),19,1,3,-3,14,.
S=c1[nH]nc(Cn2c(-c3ccccn3)nc3ccccc32)n1-c1ccc2c(c1)OCCO2,0,19*,2,4,2,3
O=C1CCN(Cc2ccc(O)cc2)CCN1[C@H](CO)Cc1ccccc1,1,18*,5,3,-5,1
CCCC(C(=O)NC1CCCC1)N(Cc1ccc2c(c1)OCO2)C(=O)c1snc(C(N)=O)c1N (stereo unspecified),-3,24*,1,3,-5,3
COc1ccc(CNC(=O)c2nc(S(=O)(=O)Cc3ccccc3)ncc2Cl)cc1,19,4,-5,-5,-3,.
O=C(Nc1cccc(S(=O)(=O)N2CCOCC2)c1)c1cn(-c2ccccc2)nc1-c1ccc(F)cc1,-3,23*,1,0,3,-22

# High-throughput results from PubChem BioAssay.
